The list is not random: actives were taken first. Their share in the collection is about 2.3%.
V1R ag counter: counter-screen for oxytocin receptor agonists: human V1a receptor agonists; P37288; CHO-V1R cells, Fluo-8 calcium fluorescence, agonist mode; 0% DMSO, 100% 3 nM vasopressin; activation, % at 3 µM; 320,000 tested, 0.25% active; AID 2797;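 active means activation above the mean activation of all tested compounds plus 3 SD, per screening run, cut at about 20% in these data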;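 further: signal is peak over basal fluorescence ratio across a 100 second FLIPR read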
Target sequence (P37288 whole entry, looked up): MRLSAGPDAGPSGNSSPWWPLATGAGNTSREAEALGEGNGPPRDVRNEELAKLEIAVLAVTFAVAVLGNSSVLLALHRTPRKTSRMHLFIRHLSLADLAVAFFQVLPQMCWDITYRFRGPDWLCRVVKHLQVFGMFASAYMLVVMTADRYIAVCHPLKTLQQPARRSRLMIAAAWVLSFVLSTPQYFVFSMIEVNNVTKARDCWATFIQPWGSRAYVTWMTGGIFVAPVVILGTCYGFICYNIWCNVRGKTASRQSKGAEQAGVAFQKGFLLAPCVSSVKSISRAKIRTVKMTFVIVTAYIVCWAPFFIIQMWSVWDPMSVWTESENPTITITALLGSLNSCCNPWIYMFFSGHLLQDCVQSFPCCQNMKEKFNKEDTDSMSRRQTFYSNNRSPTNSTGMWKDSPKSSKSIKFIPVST
OXTR potentiator: potentiates the human oxytocin receptor response | P30559 | CHO-OTR cells, Fluo-8 calcium fluorescence, potentiator mode; 0% = oxytocin EC15, 100% = EC100 | activation, % at 3 µM | 320,000 tested, 0.061% active | AID 2445;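 active means activation above that plate's cutoff, the mean activation of tested compounds plus 3 SD, cut at about 6.6% in these data, passing the limit was not always enough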
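test system = CHO-OTR cells, human receptor | compound = single-point 3.0 µM | schedule = 6 min compound pre-incubation at room temperature, 100 s kinetic read | signal = Fluo-8 no-wash calcium dye fluorescence, excitation 470-495 nm, emission 515-575 nm | repeats = single well per compound, singlicate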
OXTR agonist: agonists of human oxytocin receptor; P30559; CHO-OTR cells, Fluo-8 calcium fluorescence; normalized: DMSO 0%, oxytocin 100%; activation, % at 3 µM; 320,000 tested, 0.32% active;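 active means activation above the mean of all tested compounds plus 3 SD, cutoff set per screening run, cut at about 20% in these data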;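 further: peak over basal fluorescence ratio from a 100 s FLIPR kinetic read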
TAAR1 antagonist: human TAAR1 antagonism | CHO RD-HGA16 TAAR1, Fluo-8 calcium fluorescence, antagonist | inhibition, % at 3 µM | 360,000 tested, 1.5% active | AID 624466;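 active means inhibition above a per-plate cutoff, the mean inhibition of test compounds on that plate plus 3 SD, cut at about 49% in these data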
Target sequence (Q96RJ0 whole entry, looked up): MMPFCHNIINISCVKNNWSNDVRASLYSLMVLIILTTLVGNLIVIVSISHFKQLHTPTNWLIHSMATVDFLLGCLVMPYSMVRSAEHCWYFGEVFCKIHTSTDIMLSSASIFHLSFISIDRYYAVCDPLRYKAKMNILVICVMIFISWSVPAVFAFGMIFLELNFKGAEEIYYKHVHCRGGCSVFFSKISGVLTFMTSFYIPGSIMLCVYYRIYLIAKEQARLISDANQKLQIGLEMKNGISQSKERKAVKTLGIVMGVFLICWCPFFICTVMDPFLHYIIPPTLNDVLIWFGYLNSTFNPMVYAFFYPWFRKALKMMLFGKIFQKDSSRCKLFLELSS
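Test system: CHO RD-HGA16 cells bearing hTAAR1 | Reagent: β-PEA, EC80 | Compound dosing: 3 µM, single point | Schedule: Dye loading 75 min at 37 °C, then 30 min room temperature | Signal: Calcium fluorescence with Fluo-8 | Evaluation: Percent inhibition of PEA-evoked calcium signal, max/basal emission ratio | Control set: DMSO-only wells and EC80 β-PEA-stimulated wells | Repeats: Singlicate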
TAAR1 agonist: agonists of human TAAR1. 360,000 tested, 0.99% active. activation, % at 3 µM. Q96RJ0. CHO RD-HGA16 TAAR1, Fluo-8 calcium fluorescence; vehicle wells 0%, saturating PEA agonist 100%;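 active means activation above the mean activation of all test compounds in the run plus 3 SD, cut at about 38% in these data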
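Repeats: no replicates (n 1) | Material: CHO-derived RD-HGA16 cells with stable Gα16 and human TAAR1 | Technique: Kinetic Fluo-8 calcium fluorescence | Schedule: 17-24 h seeding, 75 min 37 °C dye, 30 min RT | Evaluation: % activation from peak over basal fluorescence ratio, DMSO-to-PEA scaled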
TAAR1 nonsel count: counter-screen for TAAR1 antagonists: nonselective antagonists; shares compounds with TAAR1 antagonist; counterscreen cell line, calcium fluorescence, antagonist mode; inhibition, % at 3 µM; 2,400 tested, 77% active; in the data active means inhibition above about 22%;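 further: CHO-Ga16 host cells stimulated with ATP at an EC80 level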
TAAR1 antag conf: human TAAR1 antagonism, confirmed | shares compounds with TAAR1 antagonist | TAAR1-expressing cells, fluorescence antagonist read-out | inhibition, % at 3 µM | 2,400 tested, 40% active; in the data active means inhibition above about 49%;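 further: CHO-Ga16 host cells challenged with agonist PEA near its EC80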
Ga16 ag counter: counter-screen for TAAR1 antagonists: nonselective Ga16 agonists | 2,400 tested, 18% active | shares compounds with TAAR1 antagonist | Ga16-expressing cells, calcium fluorescence, agonist counterscreen | AID 651953 | activation, % at 3 µM; in the data active means activation above about 12%
TAAR1 ag counter: activates human TAAR1 in antagonist counter-screen | hTAAR1 cell line, fluorescence activation, agonist mode | shares compounds with TAAR1 antagonist | 2,400 tested, 2% active | activation, % at 3 µM | AID 651955; in the data active means activation above about 37%;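 further: CHO cells stably expressing TAAR1 with calcium dye readout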
Each line names hits and unclear results; the compound was inactive in the other large screens (follow-up assays come after a bar, where shown).

CCOC(=O)C1=C(COC(=O)/C=C/c2ccc(OCC)c(OC)c2)NC(=O)NC1C (configuration not stated)	none
O=C1NC(c2ccccc2)C(C(=O)c2cccs2)C(O)(C(F)(F)F)N1 (configuration not stated)	none
COc1ccc(-c2cc(C(=O)OCC(=O)N3CCCC3)c3ccccc3n2)cc1	none
COc1cc(CNC(=O)OC2CC3CC2[C@H]2CCCCN2C3=O)cc(OC)c1 (some centres not stated)	none (no result: V1R ag counter, OXTR potentiator, OXTR agonist)
O=C(O)c1ccc2c3c(cccc13)C(=O)N(c1ccccc1)C2=O	none
Cc1ccc(NS(=O)(=O)c2cccc(C(=O)Nc3c(C)n(C)n(-c4ccccc4)c3=O)c2)cc1	none (no result: TAAR1 antagonist, TAAR1 agonist)
CC(=O)N1CCOc2ccc(S(=O)(=O)N3CCC(C)CC3)cc21	none
CC1CCCC(C)N1C(=O)COC(=O)c1nn(C)c(=O)c2ccccc12 (configuration not stated)	none
COc1ccccc1C=NNC(=O)c1ccccc1OCCOc1ccccc1	TAAR1 antagonist 62 | TAAR1 nonsel count 21 | TAAR1 antag conf 51 | Ga16 ag counter inactive | TAAR1 ag counter inactive
CC(=O)C1=C(C)N(Cc2ccc(Br)cc2)C(=S)NC1c1cccc(Cl)c1 (configuration not stated)	none (no result: V1R ag counter, OXTR potentiator, OXTR agonist)
O=C(Nc1cccc(-c2cnc3ccccc3n2)c1)c1ccco1	TAAR1 antagonist 54 | TAAR1 nonsel count inactive | TAAR1 antag conf inactive | Ga16 ag counter inactive | TAAR1 ag counter inactive
Cc1ccc2nc(-c3ccc(C#N)cc3)c(Cc3cccc(F)c3)n2c1	none (no result: V1R ag counter, OXTR potentiator, OXTR agonist)
Cc1cccc(/C=N/NC(=O)c2ccccc2OCc2cccc(Br)c2)n1	TAAR1 antagonist 64 | TAAR1 nonsel count 22 | TAAR1 antag conf inactive | Ga16 ag counter inactive | TAAR1 ag counter inactive
CCn1c(SCC(=O)N2CCc3ccccc32)nnc1-c1c[nH]c2ccccc12	TAAR1 antagonist 55 | TAAR1 nonsel count inactive | TAAR1 antag conf inactive | Ga16 ag counter inactive | TAAR1 ag counter inactive
COC(=O)c1cccc(NC(=O)CSc2nnc(C)n2C)c1	none
Nc1nc(N)c2cc(Sc3cccc(C(F)(F)F)c3)ccc2n1	none (no result: V1R ag counter, OXTR potentiator, OXTR agonist)
N#Cc1ccc2nc(-c3ccc(CN4CCC(c5nc6ccccc6[nH]5)CC4)cc3)c(-c3ccccc3)nc2c1	TAAR1 antagonist 66 (no result: V1R ag counter, OXTR potentiator, OXTR agonist) | TAAR1 nonsel count 38 | TAAR1 antag conf inactive | Ga16 ag counter inactive | TAAR1 ag counter inactive
COC(=O)c1ccccc1NC(=S)N(Cc1ccc2c(c1)OCO2)Cc1cc2cc(OC)ccc2[nH]c1=O	TAAR1 antagonist 53 | TAAR1 nonsel count inactive | TAAR1 antag conf inactive | Ga16 ag counter inactive | TAAR1 ag counter inactive
C#CCOc1ccccc1/C=N/NC(=O)c1ccccc1OCc1ccccc1	TAAR1 antagonist 56 | TAAR1 nonsel count inactive | TAAR1 antag conf inactive | Ga16 ag counter inactive | TAAR1 ag counter inactive
OC[C@@H](O)C(O)[C@@H](O)CO (some centres not stated)	none (no result: V1R ag counter, OXTR potentiator, OXTR agonist)
O=C(NCCCN1CCOCC1)c1ccccc1N1C(=O)[C@@H]2Cc3c([nH]c4ccccc34)C(c3cccc(Cl)c3)N2C1=O (some centres not stated)	TAAR1 antagonist 71 | TAAR1 nonsel count 47 | TAAR1 antag conf 70 | Ga16 ag counter 23 | TAAR1 ag counter inactive
Fc1ccccc1COc1ccc(Br)cc1CNCc1ccncc1	TAAR1 antagonist 75 | TAAR1 nonsel count 40 | TAAR1 antag conf 62 | Ga16 ag counter 12 | TAAR1 ag counter inactive
CCN(CC)S(=O)(=O)c1ccc(/C=C/C(=O)Nc2ccc(F)cc2F)cc1	none
CCOC(=O)C1=C(COC(=O)Cc2ccc(Br)cc2)NC(=O)NC1C (configuration not stated)	TAAR1 antagonist 69 | TAAR1 nonsel count 25 | TAAR1 antag conf inactive | Ga16 ag counter inactive | TAAR1 ag counter inactive
COC(=O)N[C@@H]1C[C@H]2[C@@H]3CC[C@H]4C[C@@H](OC)CC[C@]4(C)[C@H]3CC[C@]12C	TAAR1 antagonist 55.4 | TAAR1 nonsel count inactive | TAAR1 antag conf inactive | Ga16 ag counter inactive | TAAR1 ag counter inactive
Cc1ccccc1OCc1nnc(SCC(=O)Nc2ccc3nc(SCC(=O)NC(C)(C)C)sc3c2)n1C	TAAR1 antagonist 61 | TAAR1 nonsel count 43 | TAAR1 antag conf 62 | Ga16 ag counter inactive | TAAR1 ag counter inactive
C[C@@H]1CN([C@H](C)CO)C(=O)CCCn2cc(nn2)CO[C@H]1CN(C)S(=O)(=O)c1cn(C)cn1	none (no result: V1R ag counter, OXTR potentiator, OXTR agonist)
CC(C)[C@H](NS(=O)(=O)c1ccc2c(c1)OCCO2)C(=O)OCC(=O)Nc1cc(Cl)ccc1Cl	TAAR1 antagonist 76 | TAAR1 nonsel count 39 | TAAR1 antag conf 61 | Ga16 ag counter inactive | TAAR1 ag counter inactive
Cc1nc(-c2cccc(NC(=O)c3ccc(-n4nccc4C)cc3)c2)cs1	TAAR1 antagonist 69 | TAAR1 nonsel count 33 | TAAR1 antag conf inactive | Ga16 ag counter inactive | TAAR1 ag counter inactive
CC(C)(C)c1ccc(C2(C)NC(=O)N(CC(=O)NCc3cccs3)C2=O)cc1 (configuration not stated)	none
CC12CCC3c4ccccc4CCC3(CO1)C2 (configuration not stated)	none (no result: V1R ag counter, OXTR potentiator, OXTR agonist)
COc1ccc(/C=N/NC(=O)c2nc(-c3ccccc3)cc(-c3ccccc3)n2)cc1	TAAR1 antagonist 56 | TAAR1 nonsel count 25 | TAAR1 antag conf inactive | Ga16 ag counter inactive | TAAR1 ag counter inactive
Cc1ccccc1C1=CC(=O)CC(C)(C)C1=O	none (no result: V1R ag counter, OXTR potentiator, OXTR agonist)
Cc1ccc(/C=N/NC(=O)CSc2nnc(-c3ccc(Cl)cc3)n2-c2ccccc2)o1	TAAR1 antagonist 58 | TAAR1 nonsel count 26 | TAAR1 antag conf inactive | Ga16 ag counter inactive | TAAR1 ag counter inactive
COc1ccc(NC(=O)N(Cc2cc3cc(OC)ccc3[nH]c2=O)CC2CCCO2)cc1 (configuration not stated)	TAAR1 antagonist 56 | TAAR1 nonsel count 27 | TAAR1 antag conf inactive | Ga16 ag counter inactive | TAAR1 ag counter inactive
CC1=C(C(=O)Nc2cc(C(=O)N3CCN(c4cccc(C)c4C)CC3)ccc2C)SCCO1	TAAR1 antagonist 62 | TAAR1 nonsel count 34 | TAAR1 antag conf inactive | Ga16 ag counter inactive | TAAR1 ag counter inactive

Bioassay records as filed in PubChem BioAssay.
